Compound activity as filed in PubChem.
An excerpt weighted towards active compounds, which were near 2% of everything screened.
INS promoter inh: inhibitors of insulin promoter-driven GFP, primary screen, imaging, TRM-6 cells (human fetal islet line), eGFP reporter, cell count; reporter expression induced with tamoxifen; inhibition, % at 2 µM; actives 0.9% (n = 130,000); AID 1273, 2008;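 active = inhibition above the mean plus 3 SD, with well images judged a real hit on visual review, cut at about 60% in these data, passing the limit was not always enough; inconclusive = inhibition over the cutoff but images rejected on review; inactive = inhibition not above the cutoff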
Autophagy mod: autophagy modulators in MEF cells, primary screen, imaging, high-content, MEF GFP-LC3. MEF GFP-LC3 puncta imaging; test concentration mostly 10 µM. actives 0.98% (n = 190,000). calls only at 10 µM (by protocol);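 active = percentage of spot-positive cells more than 3 SD above its plate mean, without a fluorescence outlier flag or 80% toxicity; inconclusive = no clear call, values can overlap the other calls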
Dynein transport: inhibitors of GR-EGFP nuclear translocation, primary screen, dynein cargo transport inhibitor project, imaging, high-content, 3617.4 mouse cells. actives 0.47% (n = 220,000). AID 1381, 2008. test concentration mostly 20 µM; stimulated with dexamethasone, 1 µM; stronger effect = lower value. z-score, hits read low;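 active = plate z-score of nuclear minus cytoplasmic receptor signal below a set negative limit, without overly bright fluorescence or cell loss, cut at about -3.5 in these data, passing the limit was not always enough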;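 note: z-score of nuclear minus cytoplasmic ring GR-EGFP intensity difference per well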
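medium = tetracycline-free induction medium containing charcoal-stripped FBS | also added = 1.0 µM final dexamethasone stimulus | schedule = 48 h induction, 1 h compound, 30 min dex at 37 °C | technique = fixed, Hoechst-stained cells imaged at 10x for EGFP | measure = GR-EGFP nuclear translocation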
Insulin prom up: insulin promoter activators in MIN6 cells, imaging, high-content screening, mouse beta cells; AID 1625, 2009; z-score at 5 µM; actives 0.3% (n = 190,000); MIN6 insulin promoter-GFP reporter; stronger effect = higher value;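 active = z-score above 3 at 5 µM with at least 500 cells counted in the well; inconclusive = wells under 500 cells, flagged as cytotoxic or low count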
Large screens that a line does not name were inactive.

COc1ccc(-c2cn[nH]c2N)c(OC)c1	INS promoter inh 84
Cc1sc2ncnc(NCC3CCCO3)c2c1C (stereo not drawn)	none
CC(=O)N(CC(C)(C)CC=C(C)C)c1ccccc1	INS promoter inh 65
O=C(Nc1ccccc1)N1CC=C(c2ccccc2)CC1	INS promoter inh 75.0
O=c1c2ccccc2sn1-c1cc(S(=O)(=O)N2CCOCC2)ccc1N1CCOCC1	Dynein transport -6.5
COc1ccc(OC)c(NC(=O)c2ccc3c(=O)n(CCc4ccccc4)c(=S)[nH]c3c2)c1	Autophagy mod active (no result: INS promoter inh)
O=C(Cn1cc2c(n1)CCCCC2)Nc1ccccc1Br	none (no result: INS promoter inh, Autophagy mod)
Cc1ccc2nc3c(c(N)c2c1)CCN3c1ccccc1	none (no result: INS promoter inh)
c1ccc2c(c1)Cn1c-2nc2ccccc21	INS promoter inh 94.6
COc1ccc(C(=O)/C(C#N)=N/Nc2cccc([N+](=O)[O-])c2)cc1	none (no result: INS promoter inh)
CC(C)(C)c1ccc(C(=O)Nc2cccc([N+](=O)[O-])c2)cc1	INS promoter inh 72
CC(C)(C)NC(=O)c1cccc(NC(=O)c2ccco2)c1	none
Cc1sc2nc(CN3CCCC3)nc(N3CCC(C(N)=O)CC3)c2c1C	none (no result: Insulin prom up)
Cc1ccc(CN2C3CCCC2CC(NC(=O)c2ccc(C)cc2)C3)cc1 (stereo not drawn)	none (no result: INS promoter inh)
COCCOC(=O)c1[nH]c2c(c1C)C(=O)CC(c1cc(OC)ccc1OC)C2 (stereo not drawn)	none
COc1ccc(C[C@H]2CN3C(=NC[C@@H]3Cc3ccccc3)N2CCNC(=O)c2ccc(C)c(Br)c2)cc1	Autophagy mod active (no result: INS promoter inh)
CC1=NOC(=O)/C1=C\c1ccc(-c2ccc(Cl)c(C(=O)O)c2)o1	none
Fc1ccc(/C=N/Nc2ncnc3nc[nH]c23)cc1F	INS promoter inh 60
Cc1cccc(Nc2nnc(SCC(=O)NC(=O)Nc3ccc4c(c3)OCCO4)s2)c1	none
Cc1ccc(C(=O)N[C@@H](C)CN2C3=NC[C@H](C(C)C)N3C[C@H]2Cc2ccc(O)cc2)cc1Br	Autophagy mod active (no result: INS promoter inh)
S=C(Nc1cccc2ccccc12)NC1CCCCC1	none
Cc1ccc(NC(=O)CN2C(=O)C3C4C=CC(C4)C3C2=O)cc1 (stereo not drawn)	Autophagy mod active (no result: INS promoter inh)
COc1ccc(Nc2nc3ccc(C)cc3cc2C#N)c(OC)c1	none (no result: INS promoter inh)
O=C(CSc1nnc(-c2ccccc2)n1-c1ccccc1)NCc1ccco1	none
CCCCN(C(=O)Cc1cccc(F)c1)c1c(N)n(CCC)c(=O)[nH]c1=O	none (no result: INS promoter inh)
CC(C)(CCl)C(=O)Nc1ccc(C(F)(F)F)cc1	INS promoter inh 84.6
Cc1cccc(C)c1Nc1c(-c2ccc(N3CCOCC3)cc2)nc2ncccn12	none
Cc1ccc2[nH]c3c(N4CCN(Cc5ccccc5)CC4)ncnc3c2c1	none (no result: INS promoter inh, Insulin prom up)
O=C(COc1cc(F)ccc1[N+](=O)[O-])NCCCc1ccccc1	none (no result: INS promoter inh)
CCOc1cc(O)c(-c2[nH]ncc2-c2nc(C)cs2)cc1CC	none (no result: INS promoter inh, Autophagy mod)
O=c1[nH]c2ccc(Cl)cc2c(O)c1Cc1ccccc1	INS promoter inh 73
CN1\C(=C/C=C/C=C/C=[N+](C)C)C(C)(C)c2ccccc21	Autophagy mod active, Insulin prom up inconclusive
FC(F)Oc1ccc(NC(=S)NNc2ccnc3cc(Cl)ccc23)cc1	none (no result: INS promoter inh)
CC(C)c1ccc2nc3sc(C(=O)N4CCc5ccccc5C4)c(N)c3cc2c1	none (no result: INS promoter inh)
Cc1nc2ccccc2n1C1CCN(C(=O)Nc2ccccc2)CC1	none (no result: INS promoter inh)
CCOC(=O)CSc1nnc(CNC(=O)c2ccc(S(=O)(=O)N3CCOCC3)cc2)n1C	none (no result: INS promoter inh)
COc1ccc(CCN2C(=O)CC(NNc3ccc([N+](=O)[O-])cc3)C2=O)cc1OC (stereo not drawn)	none (no result: INS promoter inh)
Cc1cc(C)nc(Nc2n[nH]c(-c3ccccc3C)n2)n1	Autophagy mod active (no result: INS promoter inh)
Cc1cc(C)c2c(N)c(C(=O)c3ccc(Cl)cc3)sc2n1	INS promoter inh 72
CCCCNC(=O)CCc1nc2cccnc2n1Cc1ccc(OC)cc1	INS promoter inh 83 (no result: Insulin prom up)
CCN(CC)c1nc(OCCNC(=O)Nc2ccccc2)nc(N(CC)CC)n1	INS promoter inh 71
CCOc1ccc(C2NC(=O)C(C#N)=C(S)N2c2ccc(OC)cc2)cc1OC (stereo not drawn)	INS promoter inh 80
CCCc1nn(C)c(C(=O)Nc2ccc(CC)cc2)c1Cl	none (no result: INS promoter inh)
CCN(CCNC(=O)Nc1ccc(Cl)cc1)c1ccccc1	Autophagy mod active
COc1ccccc1NC(=O)c1sc(NC(=O)c2ccco2)c(C#N)c1C	INS promoter inh 93 (no result: Insulin prom up)
N=c1c2c(n(Cc3ccc([N+](=O)[O-])cc3)c3c1CCC3)CCCC2	Autophagy mod active
Cc1ccsc1C(=O)N1CC(=O)Nc2ccccc21	none (no result: INS promoter inh)
COc1ccc(OC)c2c1C(=O)c1ccccc1C2=O	none (no result: INS promoter inh)
CC(=O)Nc1cccc(CP(=O)(c2ccccc2)c2ccccc2)c1	none (no result: INS promoter inh, Autophagy mod)
